# Results from ChEMBL document CHEMBL1921732, “Alkaloids from the Chinese vine Gnetum montanum” (J Nat Prod, 2011).
# pIC50: −log10 of the molar value. Active and inactive are the calls of the source. No cut-off for these calls is given here.
# Columns and labels:
# Staphylococcus aureus = assay: Antibacterial activity against methicillin-resistant Staphylococcus aureus 01A1095 assessed as growth inhibition at 350 uM after 19 hrs; assay type: functional
# Summary of the method: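 Strain 01A1095 optical-density viability assay in caMH broth at 1980 CFU/well. Compounds were in DMSO (final 1.75%) and added before the bacteria. Plates were incubated at 37°C until OD620 reached 0.7-0.8, cooled 30 min and read at 620 nm. Vehicle served as the uninhibited-growth control and ciprofloxacin at 500 µg/mL as the kill control in internal control wells.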
# Pseudomonas aeruginosa [1] = assay: Antibacterial activity against Pseudomonas aeruginosa PAO1 assessed as growth inhibition at 87.5 uM; assay type: functional; conditions: read-out: GI
# [2] = Selectivity ratio of antimicrobial activity for Pseudomonas aeruginosa PAO1 over methicillin-resistant Staphylococcus aureus 01A1095; assay type: functional
# Pseudomonas aeruginosa [3] = assay: Antibacterial activity against Pseudomonas aeruginosa PAO1; assay type: functional, organism-based
# Pseudomonas aeruginosa [4] = assay: Antibacterial activity against Pseudomonas aeruginosa PAO1 assessed as growth inhibition at 175 uM; assay type: functional; conditions: read-out: GI
# Pseudomonas aeruginosa [5] = assay: Antibacterial activity against Pseudomonas aeruginosa PAO1 assessed as growth inhibition at 350 uM; assay type: functional, organism-based
SMILES,growth inhibition (GI) (Staphylococcus aureus),growth inhibition (GI) (Pseudomonas aeruginosa [5]),other results
COc1cc2c3c(cc4cc(O)c(O)cc4c3c1O)[N+](C)(C)CC2,inactive,,inhibition of growth at 87.5 µM (Pseudomonas aeruginosa [1]): 59%
O=C([O-])C(F)(F)F.Oc1cc2c(cc1O)[C@@H]1c3ccc(O)c(O)c3C[C@H]3Cc4cc(O)c(O)cc4[N+]31CC2 (some centres undefined),,,"inhibition of growth at 350 µM (Staphylococcus aureus; 01A1095, 19 h, read-out: GI): 55%; Selectivity ratio [2]: 36; pIC50 (Pseudomonas aeruginosa [3]): 5.01; MIC (Pseudomonas aeruginosa [3]): 35 µM"
COc1cc2c3c(c1O)-c1cc(O)c(O)cc1CC3[N+](C)(C)CC2 (racemic),inactive,,inhibition of growth at 175 µM (Pseudomonas aeruginosa [4]): 59%
COc1cc2c(cc1O)C(Cc1ccc(O)c(O)c1)[N+](C)(C)CC2 (racemic),inactive,inactive,
COc1cc2c(cc1O)C(Cc1ccc(O)cc1)[N+](C)(C)CC2 (racemic),inactive,inactive,
C[N+]1(C)CCc2cc(O)c(O)cc2C1Cc1ccc(O)c(O)c1 (racemic),inactive,inactive,
